Assay results from ChEMBL document CHEMBL4402610 (J Med Chem, 2020).

What was measured:
Protease = Protease (Human immunodeficiency virus 1, UniProt Q9YQ12); test: Inhibition of HIV-1 protease
[1] = system: Human immunodeficiency virus 1; test: Antiviral activity against HIV1 LAI infected in human MT2 cells; format: functional, organism-based; settings: Human immunodeficiency virus 1, M:B_Lai
[2] = system: Human immunodeficiency virus 1; test: Antiviral activity against HIV1 NL4-3 infected in human MT4 cells assessed as reduction in p24 Gag protein production; format: functional, organism-based; settings: Human immunodeficiency virus 1, NL4-3, MT4
[3] = system: Human immunodeficiency virus 1; test: Antiviral activity against atazanavir resistant HIV1 harboring protease L23I/E34Q/K43I/M46I/I50L/G51A/L63P/A71V/V82A/T91A mutant infected in human MT4 cells assessed as reduction in p24 Gag production; format: functional, organism-based; settings: Human immunodeficiency virus 1, MT4
Outline: (§1)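 MT-4 cells (10^5/mL) were exposed to 100 TCID50s of each HIV-1 and treated with drug. Inhibition of p24 Gag protein production was the endpoint for EC50. PI-resistant variants had been selected in vitro by passaging HIV-1 NL4-3 in MT-4 cells under increasing PI (up to 5 μM). Assays were run in duplicate, and values are means of two independent experiments.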

[4] = system: Human immunodeficiency virus 1; test: Antiviral activity against lopinavir resistant HIV1 harboring protease L10F/V32I/M46I/I47A/A71V/I84V mutant infected in human MT4 cells assessed as inhibition of p24 Gag production; format: functional, organism-based; settings: Human immunodeficiency virus 1, MT4; outline: as §1
[5] = system: Human immunodeficiency virus 1; test: Antiviral activity against darunavir resistant HIV1 harboring protease P30 L10I/I15V/K20R/L24I/V32I/M36I/ M46L/L63P/K70Q/V82A/I84V/L89M mutant infected in human MT4 cells assessed as reduction in p24 Gag production; format: functional, organism-based; settings: Human immunodeficiency virus 1, MT4; outline: as §1
[6] = Selectivity ratio of IC50 for antiviral activity against atazanavir resitant HIV1 harboring protease L23I/E34Q/K43I/M46I/I50L/G51A/L63P/A71V/V82A/T91A mutant infected in human MT4 cells to IC50 for antiviral activity against wild-type HIV1 NL4-3; format: functional
[7] = Selectivity ratio of IC50 for antiviral activity against lopinavir resistant HIV1 harboring protease L10F/V32I/M46I/I47A/A71V/I84V mutant infected in human MT4 cells to IC50 for antiviral activity against wild-type HIV1 NL4-3; format: functional
[8] = Selectivity ratio of IC50 for antiviral activity against darunavir resistant HIV1 P30 harboring protease L10I/I15V/K20R/L24I/V32I/M36I/ M46L/L63P/K70Q/V82A/I84V/L89M mutant infected in human MT4 cells to IC50 for antiviral activity against wild-type HIV1 NL4-3; format: functional

Sequence of Protease (Q9YQ12 whole entry): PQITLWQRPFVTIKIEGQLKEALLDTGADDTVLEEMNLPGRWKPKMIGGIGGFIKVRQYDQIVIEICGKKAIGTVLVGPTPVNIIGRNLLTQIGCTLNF

## CC(C)CN(C[C@@H](O)[C@H](Cc1ccccc1)NC(=O)O[C@H]1C[C@H]2CO[C@H]3OC1C[C@@H]23)S(=O)(=O)c1ccc2nc(NC(C)C)oc2c1
Protease
  Ki: 0.047 nM
[1]
  IC50: 0.3 nM
[2]
  IC50: 38 nM
[3]
  IC50: 350 nM
[4]
  IC50: > 1000 nM
[5]
  IC50: 640 nM
[6]
  Ratio IC50: 9.1
[7]
  Ratio IC50: >26
[8]
  Ratio IC50: 17

## CC(C)CN(C[C@@H](O)[C@H](Cc1ccccc1)NC(=O)O[C@H]1C[C@H]2CO[C@H]3OC1C[C@@H]23)S(=O)(=O)c1ccc2nc(NC3CC3)sc2c1
Protease
  Ki: 0.027 nM
[1]
  IC50: 1.86 nM

## CC(C)CN(C[C@@H](O)[C@H](Cc1ccccc1)NC(=O)OC1C[C@@H]2CO[C@@H]3OC1C[C@H]23)S(=O)(=O)c1ccc2nc(NC3CC3)sc2c1 (stereo partly drawn)
Protease
  Ki: 0.002 nM
[1]
  IC50: 3.3 nM

## CC(C)CN(C[C@@H](O)[C@H](Cc1cccc(F)c1)NC(=O)OC1C[C@@H]2CO[C@@H]3OC1C[C@H]23)S(=O)(=O)c1ccc2nc(NC3CC3)sc2c1 (stereo partly drawn)
Protease
  Ki: 0.008 nM
[1]
  IC50: 1.28 nM

## CC(C)CN(C[C@@H](O)[C@H](Cc1ccc(F)cc1)NC(=O)O[C@H]1C[C@H]2CO[C@H]3OC1C[C@@H]23)S(=O)(=O)c1ccc2nc(NC3CC3)sc2c1
Protease
  Ki: 0.036 nM
[1]
  IC50: 0.4 nM

## CC(C)CN(C[C@@H](O)[C@H](Cc1cc(F)cc(F)c1)NC(=O)OC1C[C@@H]2CO[C@@H]3OC1C[C@H]23)S(=O)(=O)c1ccc2nc(NC3CC3)sc2c1 (stereo partly drawn)
Protease
  Ki: 0.054 nM
[1]
  IC50: 0.086 nM
[2]
  IC50: 0.034 nM
[3]
  IC50: 0.21 nM
[4]
  IC50: 4.3 nM
[5]
  IC50: 4.5 nM
[6]
  Ratio IC50: 6.3
[7]
  Ratio IC50: 127
[8]
  Ratio IC50: 133

## COc1ccc(S(=O)(=O)N(CC(C)C)C[C@@H](O)[C@H](Cc2ccccc2)NC(=O)O[C@H]2C[C@H]3CO[C@H]4OC2C[C@@H]34)cc1
Protease
  Ki: 0.034 nM
[1]
  IC50: 71.7 nM

## COc1ccc(S(=O)(=O)N(CC(C)C)C[C@@H](O)[C@H](Cc2ccccc2)NC(=O)OC2C[C@@H]3CO[C@@H]4OC2C[C@H]34)cc1 (stereo partly drawn)
Protease
  Ki: 0.008 nM
[1]
  IC50: 38 nM

## CC(C)CN(C[C@@H](O)[C@H](Cc1cccc(F)c1)NC(=O)O[C@H]1C[C@H]2CO[C@H]3OC1C[C@@H]23)S(=O)(=O)c1ccc2nc(NC3CC3)sc2c1
Protease
  Ki: 0.024 nM
[1]
  IC50: 2.7 nM

## CC(C)CN(C[C@@H](O)[C@H](Cc1ccc(F)cc1)NC(=O)OC1C[C@@H]2CO[C@@H]3OC1C[C@H]23)S(=O)(=O)c1ccc2nc(NC3CC3)sc2c1 (stereo partly drawn)
Protease
  Ki: 0.002 nM
[1]
  IC50: 0.46 nM

## CC(C)CN(C[C@@H](O)[C@H](Cc1ccccc1)NC(=O)OC1C[C@@H]2CO[C@@H]3OC1C[C@H]23)S(=O)(=O)c1ccc2nc(NC(C)C)oc2c1 (stereo partly drawn)
Protease
  Ki: 0.006 nM
[1]
  IC50: 1.73 nM

## COC(=O)N[C@H](C(=O)N[C@@H](Cc1ccccc1)[C@@H](O)CN(Cc1ccc(-c2ccccn2)cc1)NC(=O)[C@@H](NC(=O)OC)C(C)(C)C)C(C)(C)C [ATAZANAVIR]
[2]
  IC50: 4 nM
[3]
  IC50: > 1000 nM
[4]
  IC50: 430 nM
[5]
  IC50: > 1000 nM
[7]
  Ratio IC50: 107

## CC(C)CN(C[C@@H](O)[C@H](Cc1cc(F)cc(F)c1)NC(=O)O[C@H]1C[C@H]2CO[C@H]3OC1C[C@@H]23)S(=O)(=O)c1ccc2nc(NC3CC3)sc2c1
Protease
  Ki: 0.007 nM
[1]
  IC50: 2.25 nM
